Published values collected from several papers.
Lines come from different studies, so protocols differ.
Target: Inhibitor of nuclear factor kappa-B kinase subunit beta (IKBKB, Homo sapiens, UniProt O14920)

Structure (SMILES) | assay | conditions | endpoint | value
Cc1sc(C(=O)NC2COC2)cc1-n1cc(NC(=O)Nc2c(F)cccc2Cl)cn1 | enzyme activity, inhibitor | 10 µM | remaining activity | 86.8%
O=C1NC(=O)c2cc(Nc3ccc(F)cc3)c(Nc3ccc(F)cc3)cc21 | cell-free assay | 0.5 µM | remaining signal | 95.6%
COc1ccc2c(c1)O[C@@H](c1ccc(OC)c(OC)c1)C[C@H]2NC(=O)C1(c2ccc3c(c2)OC(F)(F)O3)CC1 | cell-free assay, competition with immobilised ligand | 1 µM | remaining binding | 95%
COc1cccc2c(NCc3ccccc3)nc(-n3c(N)nc4ccccc43)nc12 | target engagement in cells, inhibitor, chemoproteomics | 20 mM | inhibition | -13.4%
CCC(=O)N[C@@H]1CC[C@H](C(=O)N(C)c2ccc(-c3nc4ccccc4o3)cc2)C1 | cell-free assay, competition with immobilised ligand | 1 µM | remaining binding | 100%
Nc1ncnc2occ(-c3ccc(NC(=O)Nc4cc(C(F)(F)F)ccc4F)cc3)c12 | enzyme activity, inhibitor | 20 µM | remaining activity | 0.55%
CCC1(CC)NC(=O)c2c(c3ccc(Cl)c(Cl)c3n2C)C1C#N (centres unmarked) | thermal stability, DSF | 10 µM | ΔTm | 0.1 °C
Nc1nc(NC2CCCCC2)sc1C(=O)c1ccccc1 | enzyme activity, inhibitor | 10 µM | remaining activity | 70%
Cn1c2c(c3ccc(Cl)c(Cl)c31)C(C#N)C(C)(C)NC2=O (centres unmarked) | thermal stability, DSF | 10 µM | ΔTm | -0.4 °C
Cc1cc(NC(=O)c2cccc3cc(-c4cccc5[nH]nc(N)c45)ccc23)ccc1F | enzyme activity, inhibitor | 0.1 µM | activity vs control | 106%
Cc1ccc(C(=O)NCc2ccsc2)cc1C#Cc1cn(C(C)C)c2ncnc(N)c12 | enzyme activity, inhibitor | 1 µM | activity vs control | 108%
Cc1ccc(Nc2nccc(N(C)c3ccc4c(C)n(C)nc4c3)n2)cc1S(N)(=O)=O | enzyme activity, inhibitor | 10 µM | inhibition | 17%
C[C@@H]1CN(c2cc(-c3nn(C)c4ccc(OC5(C)CC5)cc34)ncn2)C[C@H](C)O1 | cell-free assay, competition with immobilised ligand | 1 µM | remaining binding | 76%
CNC(=O)c1cc(Oc2ccc(NC(=O)Nc3ccc(Cl)c(C(F)(F)F)c3)cc2)ccn1 | enzyme activity, inhibitor | 10 µM | inhibition | -26%
COc1cc(Cl)c(C(=O)N[C@@H](CN[C@H]2CC[C@@H](N)CC2)Cc2ccc(C#N)cc2)cc1-c1ccc(CN[C@H](C)c2ccc(C)cc2)o1 | enzyme activity, inhibitor | 1 µM | remaining activity | 88%
CCN1CCC2(CC1)NC(=O)c1c(c3ccc(Cl)c(Cl)c3n1C)C2C#N (racemic) | thermal stability, DSF | 10 µM | ΔTm | 0 °C
O=C(Nc1cccnn1)N1CCC(=Cc2cccc(Oc3ccc(C(F)(F)F)cn3)c2)CC1 | cell-free assay, competition with immobilised ligand | 1 µM | remaining binding | 83%
CN(C)C1CCN(CC#Cc2nn(C3CCCC3)c3nc(NCc4ccccc4)ncc23)C1 (centres unmarked) | enzyme activity, inhibitor, FRET | 10 µM | inhibition | 2%
O=C1Nc2ccc(Cl)cc2C1=Cc1cc(Cl)c(O)c(Cl)c1 | cell-free assay | 0.5 µM | remaining signal | 93.6%
C=CC(=O)Nc1cc(Nc2nccc(Nc3cc(Cl)c(F)cc3C(C)(C)O)n2)c(OC)cc1N1CC[C@@H](N(C)C)C1 | enzyme activity, inhibitor | 1 µM | inhibition | -5%
Oc1cccc(-c2nc(N3CCOCC3)c3oc4ncccc4c3n2)c1 | enzyme activity, inhibitor | 10 µM | remaining activity | 74%

Structure (SMILES) | assay | conditions | endpoint | value
CCCOc1ccc(OC)c(F)c1C(=O)c1ccc(C(=O)N[C@@H]2CNC[C@H]2NC(=O)c2ccc3[nH]ncc3c2)cc1 | enzyme activity, inhibitor | 10 µM | remaining activity | 62%
COc1cc2ncnc(Nc3ccc(Oc4ccccc4)c(C)c3C)c2cc1OC | enzyme activity, inhibitor | 1 µM | inhibition | 3%
COc1cc(Nc2cnc(C#N)c(O[C@H](C)CN(C)C)n2)ncc1-c1cnn(C)c1 | enzyme activity, inhibitor, radiometric | 1 µM | remaining activity | 96%
O=C(O)[C@H]1[C@H](Cn2nnc3ccccc3c2=O)CC[C@@H]1C(=O)c1ccc(OCCC2CCOCC2)cc1 | cell-free assay, competition with immobilised ligand | 1 µM | remaining binding | 100%
N#CC1c2c([nH]c3c(Cl)c(Cl)ccc23)C(=O)NC12CCCCC2 (racemic) | thermal stability, DSF | 10 µM | ΔTm | 0.6 °C
O=C(Nc1cccnn1)N1CC(C/C=C/c2cncc(Oc3ccc(C(F)(F)F)cn3)n2)C1 | cell-free assay, competition with immobilised ligand | 1 µM | remaining binding | 94%
O=C(CSc1nc2nccnc2c(=O)n1CCc1ccccc1)Nc1nccs1 | enzyme activity, inhibitor | 10 µM | inhibition | 12%
CCN(CC)CCNC(=O)c1c(C)[nH]c(/C=C2\C(=O)Nc3ccc(Cl)cc32)c1C | enzyme activity, inhibitor | 0.5 µM | remaining activity | 101%
CCS(=O)(=O)c1cc2cc(C[C@@](O)(CC(C)(C)c3ccc(F)cc3C(N)=O)C(F)(F)F)[nH]c2cn1 | cell-free assay, competition with immobilised ligand | 1 µM | remaining binding | 83%
FC(F)(F)Oc1cccc(-c2cnc3ccc(-c4ccncc4)nn23)c1 | enzyme activity, inhibitor, radiometric | 1 µM | activity vs control | 94%
CCN(CC)CCNC(=O)c1c(C)[nH]c(/C=C2\C(=O)Nc3ccc(F)cc32)c1C | enzyme activity, inhibitor | 10 µM | inhibition | 9%
Clc1ccc(Nc2nnc(Cc3ccncc3)c3ccccc23)cc1 | cell-free assay | 0.5 µM | remaining signal | 85.6%
Cn1c2c(c3ccc(Cl)c(Cl)c31)C(C#N)C1(CCNCC1)NC2=O (racemic) | thermal stability, DSF | 10 µM | ΔTm | 0.6 °C
CCCCN(CCCC)C(=O)CN1C[C@@H](c2cc(OC)c3c(c2)OCO3)[C@H](C(=O)O)[C@H]1CC(C)(C)CCC | cell-free assay, competition with immobilised ligand | 1 µM | remaining binding | 100%
O=c1cc(-c2cccc3c2Sc2ccccc2S3)oc(N2CCOCC2)c1 | enzyme activity, inhibitor | 0.5 µM | remaining activity | 101%
Cc1ccc(NC(=O)c2ccc(C)c(C(F)(F)F)c2)cc1C#Cc1nn(C2CCC(O)CC2)c2ncnc(N)c12 (centres unmarked) | cell-free assay | 10 µM | remaining signal | 33%
O=C(Nc1cnn(-c2csc(C(=O)NC3COC3)c2)c1)Nc1ccccc1Cl | enzyme activity, inhibitor | 5 µM | remaining activity | 95.6%
CC/C(=N\NC(=O)NCc1cccc(O)c1)c1ccc(O)c(C)c1O | enzyme activity, inhibitor | 0.1 µM | inhibition | -0.9%
CN(c1ncccc1CNc1nc(Nc2ccc3c(c2)CC(=O)N3)ncc1C(F)(F)F)S(C)(=O)=O | enzyme activity, inhibitor | 1 µM | inhibition | 12.7%
CC(C)(C)c1nc(-c2cccc(NS(=O)(=O)c3c(F)cccc3F)c2F)c(-c2ccnc(N)n2)s1 | enzyme activity, inhibitor, radiometric | 1 µM | remaining activity | 94%
